One assay addresses T1, Histone deacetylase 8 (Homo sapiens, UniProt Q9BY41).
T1 sequence (Q9BY41 whole entry): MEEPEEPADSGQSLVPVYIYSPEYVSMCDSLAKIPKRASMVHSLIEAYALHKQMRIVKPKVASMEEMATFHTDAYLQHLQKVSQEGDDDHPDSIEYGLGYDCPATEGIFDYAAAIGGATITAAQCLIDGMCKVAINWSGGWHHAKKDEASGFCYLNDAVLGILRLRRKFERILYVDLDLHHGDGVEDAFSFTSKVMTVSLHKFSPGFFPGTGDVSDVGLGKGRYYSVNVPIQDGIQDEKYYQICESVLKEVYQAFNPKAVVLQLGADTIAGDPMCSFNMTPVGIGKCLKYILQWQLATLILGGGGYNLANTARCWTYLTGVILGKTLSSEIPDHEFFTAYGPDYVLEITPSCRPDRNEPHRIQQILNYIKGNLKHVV
The assay can be described thus: Inhibition of His-tagged HDAC8 (unknown origin) expressed in Escherichia coli BL21(DE3) after 60 mins by MALDI mass spectrometry.

In the next assay the test system is A549. The assay can be described thus: Cytotoxicity against human A549 cells at 100 uM after 72 hrs by MTS assay. It counts as functional. Particulars: A549, 72 h. Summed up:
(§1)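 Cells kept in folate-free RPMI with 10% FBS and 1% pen/strep (KB, HeLa) or DMEM with 10% FBS and 1% pen/strep (A549). For the assay, cells were plated in folate-free RPMI for 24 h, then drug-treated for 72 h at 0.1% DMSO. Viability was read by MTS. Mean ± SD from at least 2 independent triplicate experiments.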
In general terms: Tetrazolium dyes change colour on reduction, which living cells bring about.

Assay [1] relates to KB. The assay can be described thus: Cytotoxicity against human KB cells after 72 hrs by MTS assay. The format is functional, cell-based.
Assay [2] addresses T2, Protein deacetylase HDAC6 (Homo sapiens) (UniProt Q9UBN7).
T2 sequence (whole entry): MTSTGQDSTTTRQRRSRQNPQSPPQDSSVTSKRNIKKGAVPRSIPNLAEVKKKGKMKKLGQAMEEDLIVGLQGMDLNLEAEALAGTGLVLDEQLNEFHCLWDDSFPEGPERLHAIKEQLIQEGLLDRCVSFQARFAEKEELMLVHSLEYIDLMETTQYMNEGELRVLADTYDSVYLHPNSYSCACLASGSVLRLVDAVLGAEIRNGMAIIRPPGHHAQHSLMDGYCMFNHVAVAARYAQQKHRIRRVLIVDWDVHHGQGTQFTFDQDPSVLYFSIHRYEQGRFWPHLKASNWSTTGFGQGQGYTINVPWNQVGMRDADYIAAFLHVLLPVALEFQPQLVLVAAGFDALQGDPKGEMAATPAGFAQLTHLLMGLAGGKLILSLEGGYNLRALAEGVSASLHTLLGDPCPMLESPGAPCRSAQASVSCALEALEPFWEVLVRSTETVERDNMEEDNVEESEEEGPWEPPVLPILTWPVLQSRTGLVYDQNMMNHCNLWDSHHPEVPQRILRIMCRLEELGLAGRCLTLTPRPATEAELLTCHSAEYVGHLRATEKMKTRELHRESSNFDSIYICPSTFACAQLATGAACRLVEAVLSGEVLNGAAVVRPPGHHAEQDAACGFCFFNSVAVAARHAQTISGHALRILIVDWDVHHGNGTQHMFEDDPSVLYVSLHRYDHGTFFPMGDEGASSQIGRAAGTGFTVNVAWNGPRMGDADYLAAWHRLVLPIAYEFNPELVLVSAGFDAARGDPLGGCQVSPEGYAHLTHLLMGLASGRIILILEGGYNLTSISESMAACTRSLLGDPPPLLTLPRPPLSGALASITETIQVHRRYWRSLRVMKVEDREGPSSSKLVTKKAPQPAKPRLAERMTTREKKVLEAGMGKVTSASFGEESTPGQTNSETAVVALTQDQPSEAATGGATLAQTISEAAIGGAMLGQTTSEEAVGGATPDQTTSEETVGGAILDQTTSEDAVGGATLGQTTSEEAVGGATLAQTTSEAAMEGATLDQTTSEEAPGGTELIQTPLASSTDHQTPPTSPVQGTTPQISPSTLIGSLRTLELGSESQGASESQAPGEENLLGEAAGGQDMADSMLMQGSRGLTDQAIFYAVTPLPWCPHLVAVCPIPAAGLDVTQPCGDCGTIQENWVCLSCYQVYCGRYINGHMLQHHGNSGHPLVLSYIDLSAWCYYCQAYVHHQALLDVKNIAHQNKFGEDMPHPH
The assay can be described thus: Inhibition of HDAC6 in human KB cells assessed as increase in tubulin acetylation at >= IC50 after 4 hrs by Western blotting analysis. It counts as cell-based. The gist of the method:
(§2)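 KB cells were plated for 24 h, then compound-treated for 4 h (tubulin acetylation) or 24 h (histone H4 acetylation). Cells were PBS-washed and lysed in CelLytic M with protease inhibitor cocktail. Protein was Bradford-quantified and equal amounts were resolved by SDS-PAGE at 100 V. Detection used IRDye680 and IRDye800 secondary antibodies.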
In general terms: A western blot detects proteins with antibodies after separation by electrophoresis.

The target in assay [3] is T3, Protein deacetylase HDAC6 (Homo sapiens, UniProt Q9UBN7).
T3 sequence (Q9UBN7 whole entry): T2 sequence (whole entry)
In words: Inhibition of HDAC6 (unknown origin) after 60 mins by MALDI mass spectrometry.

The subject of assay [4] is HeLa. The assay can be described thus: Cytotoxicity against human HeLa cells at 100 uM after 72 hrs by MTS assay. It counts as functional. Summed up:
as §1

Assay [5] addresses T4, Histone deacetylase 1 (Homo sapiens, UniProt Q13547). The assay can be described thus: Inhibition of HDAC1 (unknown origin) after 60 mins by MALDI mass spectrometry.
Assay [6] has as its system KB. The assay can be described thus: Cytotoxicity against human KB cells at 25 uM after 72 hrs by MTS assay in presence of folic acid.
Assay [7] deals with HeLa. In words: Cytotoxicity against human HeLa cells after 72 hrs by MTS assay. The format is functional, cell-based.
In assay [8] the target is T5, Histone deacetylase 8 (Homo sapiens) (UniProt Q9BY41).
T5 sequence (whole entry): T1 sequence (Q9BY41 whole entry)
In words: Inhibition of His-tagged HDAC8 (unknown origin) expressed in Escherichia coli BL21(DE3) at 10 uM after 60 mins by MALDI mass spectrometry. The gist of the method: (§3)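 Enzyme (250 nM) was incubated with inhibitor for 60 min at 37 °C in Tris-HCl pH 8.0 buffer containing NaCl, KCl, MgCl2 and BSA. Substrates were GRK(ac)FGC for HDAC1/HDAC8 and GRK(ac)YGC for HDAC6. Reactions were TSA-quenched, immobilized on maleimide SAMs and read by MALDI (SAMDI); deacetylation was taken as the product fraction.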

For assay [9], the target named is T2, Protein deacetylase HDAC6 (Homo sapiens). In words: Inhibition of His-tagged HDAC6 (unknown origin) expressed in Escherichia coli BL21(DE3) at 10 uM after 60 mins by MALDI mass spectrometry. Summed up:
as §3

The target in assay [10] is T4, Histone deacetylase 1. In words: Inhibition of His-tagged HDAC1 (unknown origin) expressed in Escherichia coli BL21(DE3) at 10 uM after 60 mins by MALDI mass spectrometry. Summed up: as §3
The test system of assay [11] is KB. The assay can be described thus: Cytotoxicity against human KB cells at 100 uM after 72 hrs by MTS assay. The format is functional. Summed up:
as §1

The species entered for assay [12] is Homo sapiens. In words: Selectivity ratio of IC50 for His-tagged HDAC8 (unknown origin) to IC50 for His-tagged HDAC6 (unknown origin). The gist of the method:
as §3

The species entered for assay [13] is Homo sapiens. The assay can be described thus: Selectivity ratio of IC50 for His-tagged HDAC1 (unknown origin) to IC50 for His-tagged HDAC6 (unknown origin). Summed up:
as §3

In assay [14] the target is T2, Protein deacetylase HDAC6 (Homo sapiens). In words: Inhibition of HDAC6 in human KB cells assessed as increase in tubulin acetylation at 100 uM after 4 hrs by Western blotting analysis. It counts as cell-based. Summed up: as §2

Activity calls are given as the source filed them. The rule behind the calls is not given here.

T4 sequence (Q13547 whole entry): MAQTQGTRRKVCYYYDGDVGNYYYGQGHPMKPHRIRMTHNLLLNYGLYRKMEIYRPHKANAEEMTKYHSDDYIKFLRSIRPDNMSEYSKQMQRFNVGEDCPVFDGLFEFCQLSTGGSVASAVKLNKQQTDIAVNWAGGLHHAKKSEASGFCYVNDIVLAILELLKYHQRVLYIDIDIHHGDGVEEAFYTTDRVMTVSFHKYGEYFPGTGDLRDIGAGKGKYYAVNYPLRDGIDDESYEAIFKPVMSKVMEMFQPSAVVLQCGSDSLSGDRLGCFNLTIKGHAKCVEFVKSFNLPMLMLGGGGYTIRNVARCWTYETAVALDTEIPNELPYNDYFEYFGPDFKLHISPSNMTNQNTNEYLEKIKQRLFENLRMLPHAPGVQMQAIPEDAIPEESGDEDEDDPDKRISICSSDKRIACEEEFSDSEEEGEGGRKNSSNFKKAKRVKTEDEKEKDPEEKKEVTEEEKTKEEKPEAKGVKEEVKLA

One may read the IC50 as the concentration needed to halve the response being measured. As usually defined, the inhibition is the change of the read-out against control, counted positive when it falls. High values mean strong suppression, low ones little suppression. Turning to `Nc1nc2ncc(CNc3ccc(C(=O)NCCCCCCC(=O)NO)cc3)nc2c(=O)[nH]1`, the IC50 was found to be 1060 nM on Histone deacetylase 8, 53700 nM with KB [1], 12.2 nM in assay [3] and 23.4 nM on Histone deacetylase 1 [5]. The inhibition at 100 µM in the assay with A549 was below 20%; with HeLa [4] it was 34%. Also, the result in assay [2] was Active.
Consider `Nc1nc2ncc(CNc3ccc(C(=O)NCCCCCCCC(=O)NO)cc3)nc2c(=O)[nH]1`, for which the IC50 was 9380 nM at Histone deacetylase 8; 30300 nM in the assay on KB [1]; 55.4 nM in assay [3]; 56600 nM with HeLa [7]; 16.1 nM against Histone deacetylase 1 [5]. The molecule also gave an inhibition at 100 µM in the assay with A549 below 20%. The outcome in assay [2] was Active. Besides, the result in the assay on KB [6] was inactive.
On to `Nc1nc2ncc(CNc3ccc(C(=O)N[C@@H](CCC(=O)NCCCC(=O)Nc4cc(-c5cccs5)ccc4N)C(=O)O)cc3)nc2c(=O)[nH]1`, for which the figures for the inhibition in assay [8] and in assay [9] were 23% and 22.8%, respectively. For the same molecule, on Histone deacetylase 1 [5], the IC50 is 2940 nM.
The matching figures for `Nc1nc2ncc(CNc3ccc(C(=O)N[C@@H](CCC(=O)NCCCCCCCCC(=O)Nc4cc(-c5cccs5)ccc4N)C(=O)O)cc3)nc2c(=O)[nH]1`: below 20%, below 20% and 309 nM.
Regarding `Nc1nc2ncc(CNc3ccc(C(=O)N[C@@H](CCC(=O)NO)C(=O)O)cc3)nc2c(=O)[nH]1`, the inhibition (against Histone deacetylase 1 [10]; in [8]; in [9]) was below 20% each time.
For the molecule `Nc1nc2ncc(CNc3ccc(C(=O)NCCCC(=O)NO)cc3)nc2c(=O)[nH]1`, the values for the inhibition (at Histone deacetylase 1 [10]; in assay [8]) were 22.1% and 25%, respectively. Besides, in assay [3], half-maximal inhibition (IC50) required 1460 nM. In addition, the inhibition at 100 µM in the assay on HeLa [4] and in the assay with KB [11] was below 20% throughout.
Consider `Nc1nc2ncc(CNc3ccc(C(=O)NCCCCC(=O)NO)cc3)nc2c(=O)[nH]1`, for which, in [8], the inhibition was found to be 39%. The IC50 in assay [3] worked out at 212 nM; on Histone deacetylase 1 [5] it was 6150 nM. Further, the inhibition at 100 µM in the assay with HeLa [4] and in the assay on KB [11] was below 20% throughout.
Consider `Nc1nc2ncc(CNc3ccc(C(=O)N[C@@H](CCC(=O)NCCCCCCCC(=O)Nc4cc(-c5cccs5)ccc4N)C(=O)O)cc3)nc2c(=O)[nH]1`, for which the results for the IC50 at Histone deacetylase 8 and at Histone deacetylase 1 [5] were 10000 nM and 287 nM, respectively. For the same molecule, the inhibition in assay [9] was below 20%.
As to `Nc1nc2ncc(CNc3ccc(C(=O)NO)cc3)nc2c(=O)[nH]1`, the IC50 against Histone deacetylase 8 was found to be 581 nM; in [3], 17.6 nM; on Histone deacetylase 1 [5], 2390 nM. For the same molecule, the Ratio IC50 was 32 in the assay filed under Homo sapiens [12] and 130 in the assay filed under Homo sapiens [13]. The result in [14] was Active.
In the case of `Nc1nc2ncc(CNc3ccc(C(=O)N[C@@H](CCC(=O)NCCCC(=O)NO)C(=O)O)cc3)nc2c(=O)[nH]1`, the inhibition against Histone deacetylase 1 [10] is below 20%; in [8] it was 40%. In assay [3], this molecule registered an IC50 of 8050 nM.
`Nc1nc2ncc(CNc3ccc(C(=O)NCCCCCC(=O)NO)cc3)nc2c(=O)[nH]1` showed an inhibition in assay [8] of 41%. Besides, the IC50 in [3] amounted to 43.6 nM; on Histone deacetylase 1 [5] it was 79.6 nM. Moreover, the inhibition at 100 µM was below 20% in the assay with HeLa [4] and 25% in the assay on KB [11].
With `Nc1nc2ncc(CNc3ccc(C(=O)N[C@@H](CCC(=O)NCCCCCCCC(=O)NO)C(=O)O)cc3)nc2c(=O)[nH]1`, the IC50 on Histone deacetylase 8 was determined as 2370 nM; in assay [3], 193 nM; at Histone deacetylase 1 [5] it was 1800 nM. The inhibition at 100 µM with HeLa [4] and with KB [11] was below 20% in each case.
On to `Nc1nc2ncc(CNc3ccc(C(=O)NCCCCCCCCC(=O)NO)cc3)nc2c(=O)[nH]1`, for which the IC50 against Histone deacetylase 8 was determined as 7590 nM; in assay [3] it was 10.2 nM; on Histone deacetylase 1 [5], 524 nM. Besides, the figures for the inhibition at 100 µM with HeLa [4] and with KB [11] were 35% and 33%, respectively.
`Nc1nc2ncc(CNc3ccc(C(=O)NCCCCCCCCCC(=O)NO)cc3)nc2c(=O)[nH]1`: the inhibition stood at 53% at Histone deacetylase 1 [10] and 40% in [8]. Besides, the IC50 in assay [3] is 476 nM. Besides, the inhibition at 100 µM in the assay with HeLa [4] is 36%; in the assay with KB [11], 47%.
Take `Nc1nc2ncc(CNc3ccc(C(=O)N[C@@H](CCC(=O)NCCCCCCCCC(=O)NO)C(=O)O)cc3)nc2c(=O)[nH]1`: the figures for the IC50 (against Histone deacetylase 8; in [3]; against Histone deacetylase 1 [5]) were 1560 nM, 179 nM and 2760 nM, respectively.
`CC(=O)Nc1ccc(C(=O)Nc2cc(-c3cccs3)ccc2N)cc1`: the IC50 in the assay with KB [1] is 5270 nM.
For the molecule `Nc1nc2ncc(CNc3ccc(C(=O)N[C@@H](CCC(=O)NCCCCCCC(=O)NO)C(=O)O)cc3)nc2c(=O)[nH]1`, the IC50 on Histone deacetylase 8 turned out to be 2390 nM; in [3] it was 132 nM; against Histone deacetylase 1 [5] it was 1770 nM. The inhibition at 100 µM in the assay on HeLa [4] and in the assay on KB [11] was below 20% in each case.
Consider `Nc1nc2ncc(CNc3ccc(C(=O)N[C@@H](CCC(=O)NCCCCCCC(=O)Nc4cc(-c5cccs5)ccc4N)C(=O)O)cc3)nc2c(=O)[nH]1`, for which the inhibition in assay [8] and in assay [9] was below 20% each time. On Histone deacetylase 1 [5], this molecule showed an IC50 of 435 nM.
